Here are results for 1 compound from ChEMBL document CHEMBL4351015, “Design, synthesis and biological evaluation of 3-(imidazo[1,2-a]pyrazin-3-ylethynyl)-2-methylbenzamides as potent and selective pan-tropomyosin receptor kinase (TRK) inhibitors” (Eur J Med Chem, 2019).

The target in series [1] is T1, BDNF/NT-3 growth factors receptor (Homo sapiens, UniProt Q16620). As to the kind of experiment: Inhibition of BDNF-induced TrkB (unknown origin) activation transfected in human SH-SY5Y cells assessed as decrease in Akt phosphorylation at Thr308 residue incubated for 6 hrs followed by BDNF addition further incubated for 30 mins by Western blot analysis. Type of series: cell-based. Summed up:
(§1)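 SH-SY5Y-TrkB stable transfectants were pretreated with 0–2.0 µM compound for 6 h, then given BDNF 10 ng/mL or none for 30 min. Lysates were run on 8–12% SDS-PAGE, blotted to PVDF and blocked in 5% BSA. Primary antibodies were applied overnight at 4 °C, then HRP secondary, with ECL detection. Phospho and total TrkB, PLC-γ1, Akt (Ser473, Thr308) and Erk were probed, with GAPDH as control.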
(In general: In western blotting, separated proteins are transferred to a membrane and probed.)

Series [2] concerns the target T1, BDNF/NT-3 growth factors receptor. Put plainly: Inhibition of TrkB (unknown origin) transfected in human SH-SY5Y cells assessed as decrease in BDNF-induced TrkB phosphorylation incubated for 6 hrs followed by BDNF addition further incubated for 30 mins by Western blot analysis. Type of series: cell-based. In outline:
as §1

In series [3] the test system is SH-SY5Y. As to the kind of experiment: Antiproliferative activity against human SH-SY5Y cells transfected with TrkB (unknown origin) assessed as reduction in cell viability incubated for 72 hrs by CCK8 assay. Type of series: functional, cell-based. In outline: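 SH-SY5Y-TrkB cells (SH-SY5Y stably transfected with pRP-TrkB, kept under 0.5 µg/ml puromycin in 1:1 MEM/F-12 with 10% FBS) seeded at 1500-3000/well, left overnight. Compounds 0.000457–3 µM were then added with or without BDNF 10 ng/ml for 72 h. Read-out by CCK8. IC50 came from concentration-response curve fitting, reported as mean ± SD from at least three independent experiments.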

A short description of series [4]: Ratio of drug concentration in brain to blood of Sprague-Dawley rat at 25 mg/kg, po administered via gavage incubated for 0.5 hrs by LC/MS-MS analysis. Type of series: ADME, organism-based. The note with it: brain and blood, read-out: BBR.
Series [5] deals with SH-SY5Y. Put plainly: Inhibition of BDNF-induced cell migration in human SH-SY5Y cells transfected with TrkB (unknown origin) at 8 nM incubated for 24 hrs by crystal violet staining microscopy based transwell assay relative to control. Type of series: functional. Summed up: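 Transwell migration: 1.5 X 10⁶ SH-SY5Y-TrkB cells in FBS-free medium containing 0, 8, 40 or 200 nM compound went in the top chamber. The bottom chamber held complete medium with or without BDNF 10 ng/mL. After 24 h at 37 °C, cells were methanol-fixed and stained with 0.25% crystal violet, and non-migrated cells were removed. Cells were counted in six random fields at 200X; mean of three independent experiments.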

Series [6] concerns the target T1, BDNF/NT-3 growth factors receptor. As to the kind of experiment: Inhibition of BDNF-induced TrkB (unknown origin) activation transfected in human SH-SY5Y cells assessed as decrease in Erk phosphorylation incubated for 6 hrs followed by BDNF addition further incubated for 30 mins by Western blot analysis. Type of series: cell-based. Summed up: as §1
The target of series [7] is RAC-alpha serine/threonine-protein kinase (Homo sapiens, UniProt P31749). As to the kind of experiment: Effect on ATK phosphorylation in BDNF-induced human SH-SY5Y cells up to 2 uM preincubated for 6 hrs followed by BDNF addition and measured after 30 mins by Western blot analysis. Type of series: cell-based. To be noted: 0.5 h.
Sequence of RAC-alpha serine/threonine-protein kinase (P31749 whole entry): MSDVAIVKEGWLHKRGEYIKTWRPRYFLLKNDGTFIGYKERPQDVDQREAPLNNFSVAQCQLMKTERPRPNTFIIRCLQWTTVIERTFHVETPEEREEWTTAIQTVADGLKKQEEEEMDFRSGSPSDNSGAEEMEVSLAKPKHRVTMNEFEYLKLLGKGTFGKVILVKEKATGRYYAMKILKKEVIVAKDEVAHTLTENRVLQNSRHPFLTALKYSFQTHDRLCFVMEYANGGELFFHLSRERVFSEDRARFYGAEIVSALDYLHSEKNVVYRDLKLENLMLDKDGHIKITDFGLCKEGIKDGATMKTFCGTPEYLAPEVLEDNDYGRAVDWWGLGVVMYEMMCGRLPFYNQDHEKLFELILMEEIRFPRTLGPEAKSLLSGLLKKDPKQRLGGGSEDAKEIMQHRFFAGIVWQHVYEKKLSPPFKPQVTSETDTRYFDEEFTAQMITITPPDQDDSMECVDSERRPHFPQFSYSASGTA

T1 sequence (Q16620 32-822 limits assumed): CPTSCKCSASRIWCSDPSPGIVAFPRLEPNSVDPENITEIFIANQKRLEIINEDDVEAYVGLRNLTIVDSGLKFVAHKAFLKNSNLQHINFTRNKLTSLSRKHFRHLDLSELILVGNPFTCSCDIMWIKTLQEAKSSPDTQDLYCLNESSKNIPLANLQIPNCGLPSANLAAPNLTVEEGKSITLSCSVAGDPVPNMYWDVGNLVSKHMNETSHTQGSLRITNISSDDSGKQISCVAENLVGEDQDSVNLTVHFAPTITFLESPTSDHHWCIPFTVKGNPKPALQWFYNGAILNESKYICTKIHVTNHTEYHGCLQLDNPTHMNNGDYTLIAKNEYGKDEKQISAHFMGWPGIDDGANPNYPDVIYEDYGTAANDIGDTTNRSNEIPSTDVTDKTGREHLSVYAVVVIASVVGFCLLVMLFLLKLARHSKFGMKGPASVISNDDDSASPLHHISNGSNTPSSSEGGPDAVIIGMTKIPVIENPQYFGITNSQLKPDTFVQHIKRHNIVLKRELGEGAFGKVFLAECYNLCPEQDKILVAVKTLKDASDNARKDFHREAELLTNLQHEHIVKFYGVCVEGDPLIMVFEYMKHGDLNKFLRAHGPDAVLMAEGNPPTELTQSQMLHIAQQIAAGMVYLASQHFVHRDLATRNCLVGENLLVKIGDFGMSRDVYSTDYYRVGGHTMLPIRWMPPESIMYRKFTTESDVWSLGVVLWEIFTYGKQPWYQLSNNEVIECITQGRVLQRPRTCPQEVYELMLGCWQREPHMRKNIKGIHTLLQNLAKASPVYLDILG

The term inhibition denotes the change of the read-out against control, counted positive when it falls. By IC50 is commonly meant the concentration needed to halve the response being measured. As to `Cc1c(C#Cc2cnc3cnc(-c4ccc(N)cc4)cn23)cccc1C(=O)Nc1cc(CN2CCN(C)CC2)cc(C(C)C)c1`, the inhibition entry in series [1], in series [2] and in series [6] was “Dose-dependent effect” each time. Moreover, the 50% inhibitory concentration (IC50) in the series on SH-SY5Y [3] was determined as 58 nM. Further, the Kp at 0.5 h in series [4] amounted to 6.4. In the series with SH-SY5Y [5], this compound yielded an inhibition at 0.008 µM of 22.7%. Moreover, the Activity result in series [7] is given as “Not Active”.
